Published values gathered from unrelated publications.
Each line is one published result; the experiments were not run side by side.
Medium: plasma

N#Cc1cccc(-c2ccc3ncc(-c4cc(F)cc(F)c4)c(N4CCC(N)CC4)c3c2)c1O
half-life (human; intravenous; 50 µg): 30 h

OC[C@H]1O[C@@H](c2cc(Cc3ccc(C4CC4)cc3)c(Cl)c3c2CCO3)[C@H](O)[C@@H](O)[C@@H]1O
half-life (human; oral; 0.3 mg; single dose, fasted, healthy volunteers): 12.5 h

CC(C)c1nc(N(C)S(C)(=O)=O)nc(-c2ccc(F)cc2)c1/C=C/[C@@H](O)C[C@@H](O)CC(=O)O
half-life (human; oral; 10 mg): 21.6 h

COc1ccc2c(c1)CN(C(=O)CCN1CCC(Cc3ccccc3)CC1)CC[S@@+]2[O-]
half-life (male human; intravenous; 0.15 mg/kg; single dose, healthy volunteers): 6.39 h

CC(=O)N(C)[C@H]1CCN(C(=O)c2cnc3c(c2)C[C@](C)(c2ccc(F)cc2)N3)C1
half-life (male human; oral; 30 mg; multiple doses, once daily, steady state): 21.8 h

Cc1cn([C@H]2C[C@H](N=[N+]=[N-])[C@@H](CO)O2)c(=O)[nH]c1=O
half-life (human; oral; 600 mg; single dose, healthy volunteers): 1.95 h

C=CC(=O)NC1CCN(c2ncc3ncnc(Nc4ccc(Oc5ccc6c(c5)ncn6C)c(C)c4)c3n2)CC1
half-life (male human; intravenous; 100 µg; healthy volunteers): 42.7 h

O=C(COc1ccc(Cl)cc1)NC12CC(c3nnc([C@H]4C[C@@H](OC(F)(F)F)C4)o3)(C1)C2
half-life (human; oral; 145 mg; multiple doses, once daily, healthy volunteers): 37.5 h

CC1(C)CC[C@]2(NC(=O)C(C)(F)F)CC[C@]3(C)[C@H](C(=O)C=C4[C@@]5(C)C=C(C#N)C(=O)C(C)(C)[C@@H]5CC[C@]43C)[C@@H]2C1
half-life (human; oral; 150 mg; single dose): 88.3 h

C[C@@H](Oc1ccc(S(C)(=O)=O)cc1C(=O)N1C[C@@H]2C[C@]2(c2cc(C(F)(F)F)on2)C1)C(F)(F)F
half-life (human; oral; 10 mg; single dose, fasted, healthy volunteers): 38.1 h
